From PubChem BioAssay
SENP7 inh: SENP7 protease inhibition; Q9BQF6; recombinant SENP7, Z-RLRGG-aminoluciferin luminescence, 40 min; inhibition, % at 5 µM; 330,000 tested, 1.5% active;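 active means inhibition above about 50% at the single test dose, limit read from the data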;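 further: plate controls were DMSO with enzyme for no effect and no enzyme buffer wells for full effect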
SENP8 block-1: SENP8 (human) protease inhibition | Q96LD8 | recombinant SENP8, Nedd8 substrate fluorescence | inhibition, % at 20 µM | 360,000 tested, 0.64% active; in the data active means inhibition mostly above about 40%, no sharp cut-off; inactive means mostly below about 27%
Target sequence (Q96LD8 whole entry, looked up): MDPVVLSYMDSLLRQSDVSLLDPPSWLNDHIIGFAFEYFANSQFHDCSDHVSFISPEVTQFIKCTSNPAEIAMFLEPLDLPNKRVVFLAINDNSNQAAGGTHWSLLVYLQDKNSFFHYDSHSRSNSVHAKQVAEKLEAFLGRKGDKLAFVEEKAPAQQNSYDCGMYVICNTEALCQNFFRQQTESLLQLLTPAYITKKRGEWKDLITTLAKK
SENP8 block-2: blocks the human protease SENP8; 330,000 tested, 1.2% active; inhibition, % at 10 µM; purified SENP8, Z-RLRGG-aminoluciferin cleavage, luminescence; in the data active means inhibition above about 50%
Apaf1 inhib: blocks human Apaf-1 apoptosome activity; reconstituted apoptosome caspase-3 activity, DEVD-Rh110 fluorescence; 330,000 tested, 0.71% active; O14727; inhibition, % at 20 µM; active means inhibition of at least 40% at 20 µM;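 further: plate controls were DMSO wells for no effect and DEVD-CHO caspase inhibitor wells for full effect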
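Material: reconstituted apoptosome with Apaf-1, cytochrome c, caspase-9, procaspase-3, dATP; medium: pH 7.5 Hepes buffer with CHAPS, BSA, DTT; also added: cytochrome c and DEVD-Rh110 substrate; timing: 30 min plus 50 min, RT; signal: Rh110 fluorescence intensity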
UBC13 polyUb: human UBC13 polyubiquitination inhibition | P61088 | UBC13 polyubiquitin chain formation, TR-FRET | inhibition, % at 20 µM | 330,000 tested, 0.47% active | AID 485273; in the data active means inhibition above about 45%, passing the limit was not always enough
Target sequence (P61088 whole entry, looked up): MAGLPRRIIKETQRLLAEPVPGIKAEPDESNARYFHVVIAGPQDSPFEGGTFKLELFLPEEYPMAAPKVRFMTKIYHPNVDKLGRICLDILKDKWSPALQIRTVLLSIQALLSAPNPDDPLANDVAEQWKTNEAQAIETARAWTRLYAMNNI
SENP6 inh: SENP6 protease inhibition; Q9GZR1; Recombinant SENP6 catalytic domain, aminoluciferin luminescence; inhibition, % at 10 µM; 330,000 tested, 1.8% active;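 active means inhibition above about 50% at the single tested dose, limit read from the data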;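 further: plate controls were DMSO wells with enzyme for no effect and DMSO wells lacking enzyme for full effect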
The depositor's hits bear a star; x = no result given. Hits are enriched below; roughly 3.1% of the tested compounds scored in any of these assays.

SMILES	SENP7 inh	SENP8 block-1	SENP8 block-2	Apaf1 inhib	UBC13 polyUb	SENP6 inh
COc1cc(C2Nc3cccc4cccc(c34)N2)cc(OC)c1OC(C)=O	8.3	28.9	16.3	40.6*	-56.6	18.1
O=C(NS(=O)(=O)c1ccc2ccc(S(=O)(=O)NCCSc3ccccc3)cc2c1)c1cccc2ccccc12	x	3.5	x	x	x	x
CNC1(C)[C@H]2CC[C@H](C2)C1(C)C (stereo partly drawn)	5.9	3.3	13.7	-12.5	4.7	-5.2
COc1ccccc1C(=O)N1CCCC(C)(C(=O)NS(=O)(=O)C2CC2)C1 (stereo not drawn)	x	14.2	x	x	x	x
C/C(=N\NC(=O)c1ccc(Cl)cc1)c1ccccn1	17.5	18.3	16.2	6.4	1.3	22.4
COc1ccc2c(c1)OC/C(=C/c1cccs1)C2=O	96.1*	-5.8	88.8*	-94.0	-13.3	93.8*
O=C(N=Nc1c(O)[nH]c2ccccc12)c1cc(NS(=O)(=O)c2cccs2)cc(NS(=O)(=O)c2cccs2)c1	-2.8	10.3	1.1	2.2	-10.4	-15.1
NC(=O)c1ccsc1NC(=O)c1coc2ccccc2c1=O	79.1*	13.3	66.4*	-16.9	-1.6	83.0*
COC(=O)C1=C(C(=O)OC)SC(=C2C(=S)C(C)(C)N(C(=O)CC(C)C)c3ccccc32)S1	17.4	59.1*	4.5	10.6	-65.8	-7.7
COc1cc(/C=C2/S/C(=N/S(=O)(=O)Cc3ccccc3)NC2=O)c([N+](=O)[O-])cc1OC	5.8	41.8*	1.7	-3.0	-11.3	9.4
COC(=O)C[C@H]1C=C[C@H](NC(=O)Nc2ccccc2F)[C@@H](CO)O1	x	19.4	x	x	x	x
COCCn1c(/C=C/c2ccccc2)nc2ccccc21	64.8*	-480.2	36.7	-4.1	11.3	-7.0
COc1ccc(OC)c(C2CC(=O)N3CN(c4cccc(Cl)c4)CSC3=C2C#N)c1 (stereo not drawn)	9.8	3.9	11.0	80.5*	-12.9	4.5
N#C/C(=N/Nc1ccc(OC(F)(F)F)cc1)C(N)=S	-54.6	46.1*	49.1	16.4	-2.3	79.2*
Cc1cc([N+](=O)[O-])ccc1N=Nc1c(N)[nH]n(-c2ccccc2)c1=O	6.2	29.6	19.1	17.3	-33.9	15.5
CCCC(=O)NC(c1ccco1)c1cc([N+](=O)[O-])c2cccnc2c1O (stereo not drawn)	7.3	53.3*	5.8	-3.2	-45.7	15.3
CC(C)c1ccc(NC(=O)C2Cc3c(-c4cccc(F)c4)ccnc3O2)cc1 (stereo not drawn)	x	4.8	x	x	x	x
C1C2CC3C1C3C2=NN=C1C2CC3C(C2)C13	x	21.4	x	x	x	x
O=C1CCCN1CCCNc1nc(NCc2cccs2)nc2ccsc12	x	-9.0	x	x	x	x
COc1ccc(Cl)cc1-c1cc(C(=O)N[C@H](C)c2ccccc2)[nH]n1	x	4.6	x	x	x	x
Cc1noc(/C=C/Nc2ccc(F)cc2F)c1[N+](=O)[O-]	97.2*	7.0	83.8*	2.9	-132.6	87.0*
O=C(c1ccoc1)N1CCN(c2cc(-c3ccccc3)nc3cc(-c4ccc(Br)cc4)nn23)CC1	x	-419.2	x	x	x	x
COc1ccc(N2CCN(C(=S)Nc3ccc(C)cc3C)CC2)cc1	8.6	22.8	1.9	-6.3	-0.9	5.3
COc1cc(/C=N/N=C(N)N)ccc1OCc1ccccc1Cl	1.4	8.4	-11.3	34.3	54.5*	-9.0
CCN1C(=O)c2cccc3c(S(=O)(=O)Nc4ccccn4)ccc1c23	-0.3	-320.7	-1.4	0.5	5.2	-9.6
SMILES	SENP7 inh	SENP8 block-1	SENP8 block-2	Apaf1 inhib	UBC13 polyUb	SENP6 inh
CCCN1C(=O)/C(=C\C=C2/C=CN(CC)c3ccccc32)SC1=S	0.9	54.8*	-4.1	36.2	-11.4	22.2
Brc1csc(/C=N/Nc2nc3ccccc3s2)c1	75.7*	-80.4	57.2*	6.5	0.6	37.4
O=C(CSc1nnc(SCc2ccccc2Cl)s1)N/N=C/c1ccc(C(=O)O)cc1	31.4	19.0	83.0*	-4.2	-3.8	93.3*
O=c1c2c([nH]n1-c1ccccc1)CCSC2	-1.5	46.3*	-4.7	20.1	-5.6	9.2
N#Cc1ccc(C23CC4(C2)[C@H](CN(CC2CCCCC2)[C@@H]4c2ccccc2)C3c2ccc(C(F)(F)F)cc2)cc1 (stereo partly drawn)	-4.0	x	-3.4	42.3*	4.5	-5.4
Cc1cc2nc3ccc(=[N+](C)C)cc-3sc2cc1N	x	57.1*	x	x	x	x
